Assay results of several laboratories.
Protocols differ between the studies behind these lines.
Cell line: HepG2
Effect on: cell growth or viability

SMILES	test	setting	CC50 [µM]
N=C(N)NCc1ccc(NC(=O)c2ccc(C(=O)Nc3cnc(C4=CCN(C(=N)N)CC4)cn3)cc2)cc1	MTS	24 h	585
COc1ccc(NC(=O)N2CCCCN3C[C@H](c4ccc(C#Cc5ccccc5)cc4)[C@@H]3C2)cc1	–	–	10
Cc1cc(Nc2ccc(S(F)(F)(F)(F)F)cc2)n2ncnc2n1	–	–	> 50
C[C@@H]1[C@H](O)[C@@H](C)/C=C/C=C/C=C/C=C/C=C/C=C/C=C/[C@H](O[C@@H]2O[C@H](C)[C@@H](O)[C@H](N)[C@@H]2O)C[C@@H]2O[C@](O)(C[C@@H](O)C[C@@H](O)[C@H](O)CC[C@@H](O)C[C@@H](O)CC(=O)O[C@H]1C)C[C@H](O)[C@H]2C(=O)O	MTS	24 h	4.6
N=C(N)NCc1ccc(NC(=O)C23CCC(C(=O)Nc4ccc(C5=CCN(C(=N)N)CC5)cc4)(CC2)CC3)cc1	MTS	24 h	253
COC(=O)c1c(C)ncn1CC(c1c[nH]c2ccc(C)cc12)c1c[nH]c2ccc(C)cc12	MTS	24 h	> 20
CCCCCCCCCCCC(=O)Nc1nc(N)nc2c1ncn2[C@H]1CO[C@@H](CO)O1	–	–	> 100
CC(=O)Oc1ccccc1C(=O)O	ATP luminescence	–	> 1000
O=C(NCCCN1CCOCC1)c1ccc(Nc2ncc(Cl)c(-c3ccc(Cl)s3)n2)cc1	–	44 h	4.9
CC(=O)Nc1ccc(O)cc1	ATP luminescence	–	> 1000
N=C(N)N1CC=C(c2coc(C(=O)Nc3ccc(C4=CCN(C(=N)N)CC4)c(F)c3)c2)CC1	MTS	24 h	129
COC(=O)c1c(C)ncn1CC(c1cn(C)c2ccccc12)c1cn(C)c2ccccc12	MTS	24 h	> 20
N=C(N)NCc1ccc(NC(=O)c2ccc(C(=O)Nc3ccc(C4=CCN(C(=N)N)CC4)nn3)cc2)cc1	MTS	24 h	326
COC(=O)c1c(C)ncn1CC(c1c[nH]c2cc(Br)ccc12)c1c[nH]c2cc(Br)ccc12	MTS	24 h	> 20
CC(C)c1c(C(=O)Nc2ccccc2)c(-c2ccccc2)c(-c2ccc(F)cc2)n1CC[C@@H](O)C[C@@H](O)CC(=O)O	MTT	24 h	~100
Cc1ccc(-c2nc(Nc3ccc(C(=O)N4CCC(N5CCCC5)CC4)cc3)ncc2Cl)s1	–	44 h	9.3
